Only some compounds are listed: those with a hit (about 1.4% of all), similar ones and a draw of the others.
Myeloid diff MLP = induction of myeloid progenitor differentiation, primary screen, cell-based, flow cytometry, MLPCN library. ER-HoxA9 myeloid progenitors, lysozyme-GFP differentiation. calls only at 10 µM. 1% of 360,000 active. AID 624256, 2012;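 active = normalized GFP-positive differentiation at or above the plate's own cutoff, the solvent-only control mean plus 3 SD; inconclusive = no clear call, values can overlap the other calls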;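 also: cells exposed to compound for four days before flow analysis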
Vif imaging = HIV Vif self-association inhibitors, primary screen, imaging, HEK293T, single point; HEK293T cells, Vif self-association by quenched fluorescence, 24 h; inhibition, % at 7.49 µM; 0.35% of 340,000 active; AID 602346, 2012; in the data active = inhibition above about 50%, passing the limit was not always enough; inconclusive = no clear call, values can overlap the other calls; inactive = below about 31%
T cell modulator = modulators of CD8 T cell-vesicle binding, primary screen, mouse 2C CD8+ T cells, flow cytometry. 2C CD8+ T cell-vesicle binding; active compounds read low. response (vesicle binding), % at 7 µM. 0.068% of 330,000 active;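 active = response, share of CD8 T cells binding vesicles, and their 90th percentile fluorescence all below set limits, cut at about 80% in these data, passing the limit was not always enough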;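 also: values below 100% mean blocked vesicle binding to the CD8+ T cells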
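Incubation: binding step 1.5 h, 37 °C, antibody labelling 20 min, ice; system: murine 2C transgenic CD8+ T lymphocytes; technique: cytometric PE anti-B7-1 and Alexa647 anti-CD8 signals after 1% paraformaldehyde fixation; also added: QL9-charged Drosophila Ld/ICAM-1/B7-1 vesicles; control set: naked versus QL9-loaded vesicles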
Casp6 inh = human caspase-6 inhibitors, primary screen, biochemical, VEID-R110 fluorescence, single point, set 2 | P55212 | purified caspase-6, Z-VEID-R110 cleavage fluorescence | inhibition, % at 12.5 µM | 0.53% of 350,000 active;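 active = mean inhibition across replicates at least about 35%, with every replicate also reaching that limit, limit read from the data; inconclusive = only one of the two criteria met; inactive = neither criterion met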;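 also: 0% = median of neutral control wells and 100% = no fluorescence left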
Target sequence (P55212 24-179 limits assumed): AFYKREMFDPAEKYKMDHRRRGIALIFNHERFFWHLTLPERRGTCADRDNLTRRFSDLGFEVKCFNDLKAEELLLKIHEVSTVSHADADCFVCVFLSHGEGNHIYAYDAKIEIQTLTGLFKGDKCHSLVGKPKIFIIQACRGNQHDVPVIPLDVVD
Target sequence (P55212 194-293 limits assumed): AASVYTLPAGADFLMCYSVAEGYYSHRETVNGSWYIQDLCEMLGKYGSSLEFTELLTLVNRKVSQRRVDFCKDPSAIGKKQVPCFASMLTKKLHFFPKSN
An asterisk follows results filed as active; i = inactive; ? = inconclusive; / = no result shown; + = active, no number.

SMILES | Myeloid diff MLP | Vif imaging | T cell modulator | Casp6 inh
C[C@@H]1CN([C@H](C)CO)C(=O)Cc2cc(NC(=O)Nc3ccc(F)cc3)ccc2O[C@H]1CN(C)C(=O)Nc1ccccc1 | / | / | / | 0
N#CCc1nc2ccc(S(=O)(=O)N3CCOCC3)cc2s1 | + | -4 | 196 | 5
CCC(=O)N1CC2(C1)[C@@H](c1ccc(-c3ccc(C)cc3)cc1)[C@@H](CO)N2S(C)(=O)=O | / | / | / | 0
CC12CCC(C(=O)NCCc3ccccc3)(OC1=O)C2(C)C (centres undefined) | i | 52* | 595 | -1
O=C(NCc1ccco1)c1cccc2c1C(=O)c1ccc(N3CCC(Cc4ccccc4)CC3)cc1S2(=O)=O | i | -1 | 308 | /
COc1ccc(NCc2nnc(SCC(=O)Nc3ccc(OC)cc3OC)o2)cc1 | i | -2 | 277 | -3
Cc1cc(Nc2cccc(F)c2)nc(NCc2ccccc2)n1 | + | -2 | 254 | 2
O=C(O)c1cc(S(=O)(=O)N2CCN(S(=O)(=O)c3ccc4ccccc4c3)CC2)ccc1Br | i | 4 | 156 | 40*
CC1(C)C(O)=C(c2nc3ccccc3[nH]2)C(=N)N1c1ccccc1 | + | -14 | 318 | /
COc1ccc(NC(=O)CSc2ccc3c4c(cccc24)C(=O)c2ccccc2-3)cc1 | + | i | 692 | /
CC(=O)Nc1ccc(OCC(O)Cn2c3ccccc3c3ccccc32)c(C)c1 (centres undefined) | i | -8 | 285 | /
O=C(Cc1ccccc1)NN=Cc1ccccc1 | i | 3 | / | 1
Cc1cccc(NS(=O)(=O)c2cccc(C(=O)NCC(C)(C)N3CCOCC3)c2)c1 | + | / | 264 | 3
CCN=c1scc(-c2ccccc2)n1/N=C/c1ccccn1 | + | 1 | 313 | /
OCCN(Cc1ccccc1)Cc1ccccc1O | i | -4 | 195 | 1
COc1ccc(CN2C3CCC2CC(NC(=O)c2cc(OC)c(OC)c(OC)c2)C3)cc1 (centres undefined) | i | 63* | 674 | -20
Cc1cc(S(=O)(=O)N2CCN(Cc3ccccc3)CC2)c(C)s1 | i | -5 | 74* | 2
O=C(c1ccncc1)N(Cc1ccccc1)Cc1nc2ccccc2c(=O)[nH]1 | + | / | 263 | /
CCCCNC1=CC(=O)C(NCCCC)=CC1=O | i | -6 | / | 1
O=S(=O)(NCCN1CCOCC1)c1ccc(Oc2ccccc2Cl)cc1 | + | 5 | 317 | -1
CC(=O)N1C2=CCCC3CCCCC23c2ccccc21 (centres undefined) | + | -13 | / | 3
COc1ccc2c3c([nH]c2c1)[C@H](CO)N(C(=O)C1CCCC1)CC31CCN(Cc2nccs2)CC1 | / | / | / | 3
Cn1cnc(S(=O)(=O)N2CCCCN3[C@@H](CO)[C@@H](c4ccc(C#CC5CC5)cc4)[C@@H]3C2)c1 | / | / | / | -1
CC1=CCC(C(=O)O)C(C(=O)NC2CCCCC2)C1 (centres undefined) | i | 10 | 372 | 41*
Cc1noc(C)c1NC(=O)Nc1ccc2c(c1)C(=O)N([C@@H](C)CO)C[C@H](C)[C@H](CN(C)C)OCCCC[C@@H](C)O2 | / | / | / | 1
SMILES | Myeloid diff MLP | Vif imaging | T cell modulator | Casp6 inh
CCCC#Cc1cnc2c(c1)C(=O)N([C@H](C)CO)C[C@H](C)[C@@H](CN(C)C)O2 | / | / | / | 2
O=C(O)CN1C(=O)/C(=C/C=C/c2ccccc2)SC1=S | i | 0 | 397 | 3
CC=Cc1ccc2n(c1=O)C[C@H]1[C@H](CO)[C@@H](C(=O)NCCC)[C@@H]2N1Cc1ccccc1 (mixture of isomers) | / | / | / | 0
O=S(=O)(c1ccccc1)c1nnn2c1nc(NC1CCN(Cc3ccccc3)CC1)c1ccccc12 | + | 0 | 872 | -4
O=C(COc1ccc(S(=O)(=O)NC2CCCCC2)cc1Cl)NCc1ccc2c(c1)OCO2 | i | / | 311 | 40*
Nn1c(SCC(=O)Nc2ccc3c(c2)OCCO3)nnc1-c1ccccn1 | i | 16 | 279 | /
C=C(C)n1c(=O)n(Cc2ccc(C)cc2)c2ccccc21 | i | 69* | 177 | 4
CCCNC(=O)/C(C#N)=C1\N=C(NC(=O)c2ccco2)c2ccccc21 | i | 1 | 363 | -1
O=C(C[C@@H]1C[C@@H]2c3cc(NS(=O)(=O)c4ccc(F)cc4)ccc3O[C@@H]2[C@H](CO)O1)NCC(F)(F)F | / | / | / | -1
O=C1CS/C(=N\N=C\c2ccco2)N1c1ccccc1 | i | -2 | 265 | 57*
COc1ccc2c3c([nH]c2c1)[C@@H](CO)N(Cc1ccccc1)CC31CCN(C(=O)c2cccnc2)CC1 | / | / | / | -1
Cc1ccccc1S(=O)(=O)N1[C@@H]2CNC[C@H]1C2c1ccc(/C=C/c2ccccc2)cc1 (some centres undefined) | / | / | / | 1
CCN(CC)c1nc2ccccc2nc1C(C#N)C(=O)NCCCOC (centres undefined) | + | -17 | 259 | /
CCCCn1c(=N)n(CC(O)COc2cccc(C)c2)c2ccccc21 (centres undefined) | + | -33 | 349 | /
COCC(=O)Nc1ccc2c(c1)C(=O)N(C)C[C@@H](OC)[C@@H](C)CN(Cc1cccnc1)[C@H](C)CO2 | / | / | / | 1
Cn1cnc(S(=O)(=O)N2CCCCN3[C@H](CO)[C@@H](c4ccc(-c5cccc(F)c5)cc4)[C@@H]3C2)c1 | / | / | / | 0
Cc1nc(SCc2ccc(Br)cc2)[nH]c(=O)c1C | i | 52* | 575 | /
Cc1cc(C)c2c(CN3CCN(Cc4ccccc4)CC3)cc(=O)oc2c1 | i | 104* | 172 | 0
CC(C)CC#Cc1ccc2c(c1)O[C@@H](CN(C)C(=O)Nc1ccccc1)[C@H](C)CN([C@@H](C)CO)S2(=O)=O | / | / | / | 1
O=C1C=CC(n2cc(F)c(=O)[nH]c2=O)O1 (centres undefined) | / | -3 | / | 36*
O=C(Nc1ccccc1F)N1C[C@@H]2N[C@H](C1)C2c1ccc(/C=C/c2ccccc2)cc1 (some centres undefined) | / | / | / | -1
O=C(Cn1cccc1C(=O)c1ccccc1)NCc1ccccc1 | i | 2 | 216 | /
O=C(NC1CCCCC1)N[C@H]1C=C[C@@H](CC(=O)N2CCOCC2)O[C@@H]1CO | / | / | / | 37*
C[C@H](CO)N1C[C@H](C)[C@@H](CN(C)C(=O)Nc2ccc(C(F)(F)F)cc2)OCCCC[C@H](C)Oc2ccc(NC(=O)Nc3ccc(F)cc3)cc2C1=O | / | / | / | 1
Cc1ccc(S(=O)(=O)Nc2c(C)nn(C)c2C)cc1C | i | -8 | 338 | 0

Screens deposited in PubChem by several laboratories.
